We go through 19 compounds from ChEMBL document CHEMBL2407028, “Discovery of novel oxazolidinedione derivatives as potent and selective mineralocorticoid receptor antagonists” (Bioorg Med Chem Lett, 2013).

In data set [1] the test system is Rattus norvegicus. Description: Dose normalized AUC in rat at 1 mg/kg, po. In kind it is ADME, organism-based. Set-up: dose 1 mg/kg, route oral. The settings on record: in vivo. The essentials:
(§1)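 Rats dosed at 1 mg/kg iv (n = 2) or 1 mg/kg po (n = 3), formulated at 1 mg/mL in PEG 200:water (70:30). Blood concentrations measured by LC/MS/MS after protein precipitation with acetonitrile.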

The subject of data set [2] is Rattus norvegicus. Description: Dose normalized AUC in rat at 1 mg/kg, iv. The data set is classed as ADME, organism-based. Set-up: dose 1 mg/kg, route intravenous. The settings on record: in vivo. An outline of the steps: as §1
Data set [3] can be described thus: Cmax in rat at 1 mg/kg, iv and 1 mg/lg, po. On the set-up: dose 1 mg/kg, route oral. The settings on record: in vivo. The data set is classed as ADME, organism-based. The essentials:
as §1

Data set [4] is described as follows: Half life in rat at 1 mg/kg, iv and 1 mg/lg, po. On the set-up: dose 1 mg/kg, route oral. In kind it is ADME, organism-based. The settings on record: in vivo. An outline of the steps:
as §1

The subject of data set [5] is Rattus norvegicus. Description: Volume of distribution at steady state in rat at 1 mg/kg, iv and 1 mg/lg, po. The settings on record: in vivo. The data set is classed as ADME, organism-based. Set-up: dose 1 mg/kg, route oral. The essentials:
as §1

The nature of data set [6]: Oral bioavailability in rat at 1 mg/kg. In kind it is ADME, organism-based. The settings on record: in vivo. The essentials:
as §1

In data set [7] the target is T1, Mineralocorticoid receptor (Homo sapiens, UniProt P08235).
T1 sequence (P08235 whole entry): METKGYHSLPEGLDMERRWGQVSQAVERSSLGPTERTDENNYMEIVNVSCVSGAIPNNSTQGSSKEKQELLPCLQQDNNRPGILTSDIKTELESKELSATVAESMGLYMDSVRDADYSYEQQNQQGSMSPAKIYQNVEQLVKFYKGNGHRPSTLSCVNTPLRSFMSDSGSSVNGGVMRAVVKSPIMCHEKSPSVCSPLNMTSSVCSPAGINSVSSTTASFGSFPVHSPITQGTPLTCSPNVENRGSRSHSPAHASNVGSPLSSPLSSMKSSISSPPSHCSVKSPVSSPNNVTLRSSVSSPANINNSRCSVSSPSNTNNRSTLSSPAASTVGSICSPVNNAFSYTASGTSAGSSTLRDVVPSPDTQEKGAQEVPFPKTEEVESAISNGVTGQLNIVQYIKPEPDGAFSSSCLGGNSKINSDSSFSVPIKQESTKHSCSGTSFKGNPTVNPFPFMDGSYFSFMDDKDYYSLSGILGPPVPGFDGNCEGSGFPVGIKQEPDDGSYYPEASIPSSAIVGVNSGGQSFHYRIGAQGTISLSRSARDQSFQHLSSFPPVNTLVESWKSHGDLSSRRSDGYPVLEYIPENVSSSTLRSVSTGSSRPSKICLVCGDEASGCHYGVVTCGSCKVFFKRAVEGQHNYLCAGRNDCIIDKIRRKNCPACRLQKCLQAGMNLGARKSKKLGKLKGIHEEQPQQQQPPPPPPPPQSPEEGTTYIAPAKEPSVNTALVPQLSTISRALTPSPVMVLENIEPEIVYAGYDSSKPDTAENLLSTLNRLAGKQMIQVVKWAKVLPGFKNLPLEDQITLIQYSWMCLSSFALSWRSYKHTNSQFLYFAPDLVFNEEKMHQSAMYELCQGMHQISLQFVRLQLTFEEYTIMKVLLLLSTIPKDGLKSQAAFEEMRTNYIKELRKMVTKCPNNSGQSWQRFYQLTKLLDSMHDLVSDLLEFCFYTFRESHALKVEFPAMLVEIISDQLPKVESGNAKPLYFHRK
Description: Antagonist activity at human mineralocorticoid receptor assessed as inhibition of binding to coactivator peptide by NH Pro assay.

The target in data set [8] is T2, Estrogen receptor (Homo sapiens, UniProt P03372).
T2 sequence (P03372 whole entry): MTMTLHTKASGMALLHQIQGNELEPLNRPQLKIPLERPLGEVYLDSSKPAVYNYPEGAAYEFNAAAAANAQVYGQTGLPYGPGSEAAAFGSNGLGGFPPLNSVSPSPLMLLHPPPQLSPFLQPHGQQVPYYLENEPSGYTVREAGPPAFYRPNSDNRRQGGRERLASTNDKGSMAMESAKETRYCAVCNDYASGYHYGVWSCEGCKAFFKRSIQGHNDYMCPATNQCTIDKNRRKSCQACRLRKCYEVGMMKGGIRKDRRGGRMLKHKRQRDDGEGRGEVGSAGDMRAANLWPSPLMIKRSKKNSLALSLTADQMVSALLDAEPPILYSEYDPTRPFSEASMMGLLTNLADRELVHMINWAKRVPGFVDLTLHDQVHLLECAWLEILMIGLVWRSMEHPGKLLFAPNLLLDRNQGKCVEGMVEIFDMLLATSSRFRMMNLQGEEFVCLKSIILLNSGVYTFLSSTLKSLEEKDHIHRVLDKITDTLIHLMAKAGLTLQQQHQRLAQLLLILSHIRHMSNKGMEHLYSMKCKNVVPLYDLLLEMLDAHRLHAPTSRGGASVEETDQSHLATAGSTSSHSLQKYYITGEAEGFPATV
Description: Antagonist activity at estrogen receptor alpha (unknown origin) by NH Pro assay.

Data set [9] deals with T2, Estrogen receptor. Description: Agonist activity at estrogen receptor alpha (unknown origin) by NH Pro assay.
Data set [10] deals with T3, Glucocorticoid receptor (Homo sapiens, UniProt P04150).
T3 sequence (P04150 whole entry): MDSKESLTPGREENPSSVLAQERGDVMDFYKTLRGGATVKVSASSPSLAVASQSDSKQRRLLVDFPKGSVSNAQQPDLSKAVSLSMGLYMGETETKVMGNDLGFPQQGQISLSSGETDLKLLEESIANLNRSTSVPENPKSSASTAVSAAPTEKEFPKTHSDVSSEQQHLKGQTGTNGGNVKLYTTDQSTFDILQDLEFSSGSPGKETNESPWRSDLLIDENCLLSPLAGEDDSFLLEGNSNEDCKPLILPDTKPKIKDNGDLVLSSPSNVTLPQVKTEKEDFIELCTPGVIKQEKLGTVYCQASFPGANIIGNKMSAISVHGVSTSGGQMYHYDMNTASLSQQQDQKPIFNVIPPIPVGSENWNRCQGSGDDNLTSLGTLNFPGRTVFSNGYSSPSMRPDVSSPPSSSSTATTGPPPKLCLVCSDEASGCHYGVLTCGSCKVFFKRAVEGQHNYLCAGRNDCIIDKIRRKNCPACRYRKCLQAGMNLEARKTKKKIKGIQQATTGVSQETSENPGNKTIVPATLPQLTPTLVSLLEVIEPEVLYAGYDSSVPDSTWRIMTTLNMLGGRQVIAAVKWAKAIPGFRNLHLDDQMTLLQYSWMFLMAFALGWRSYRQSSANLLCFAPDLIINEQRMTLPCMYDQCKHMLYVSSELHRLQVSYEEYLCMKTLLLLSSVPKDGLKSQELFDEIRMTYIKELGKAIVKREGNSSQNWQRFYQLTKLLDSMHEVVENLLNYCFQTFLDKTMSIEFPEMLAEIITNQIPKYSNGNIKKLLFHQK
Description: Agonist activity at glucocorticoid receptor (unknown origin) by NH Pro assay.

The target of data set [11] is T3, Glucocorticoid receptor. Description: Antagonist activity at glucocorticoid receptor (unknown origin) by NH Pro assay.

A value given as a limit tells only on which side of the number the result lay.

The Cmax is the highest concentration seen after dosing. For orientation: half-life means how long it takes for the measured level to halve. A word on the bioavailability: it is the share of a dose that reaches the circulation, judged against a reference dose that is usually intravenous. Read a low bioavailability as poor availability. In general, IC50 refers to the point on the concentration scale where inhibition reaches its midpoint. What is called EC50 is the concentration that produces a half-maximal response.

As to `COc1cc(CNC(=O)[C@@]2(Cc3ccccc3)OC(=O)N([C@H](C)c3ccccc3)C2=O)cc(OC)c1`, the AUC/dose with Rattus norvegicus [1] worked out at 0.05 µM·kg·h/mg; with Rattus norvegicus [2], 0.75 µM·kg·h/mg. The same compound returned a Cmax in [3] of 60 nM. In [4], this compound showed a half-life of 72 min. In the data set with Rattus norvegicus [5], this compound yielded a Vdss of 2.8 L/kg. The same compound yielded a bioavailability in data set [6] of 7%. Besides, the IC50 in [7] was found to be 54 nM.

Turning to `COC(=O)[C@@H]1CC2=CC(=O)CC[C@]2(C)[C@@]23O[C@@H]2C[C@@]2(C)[C@@H](CC[C@@]24CCC(=O)O4)[C@H]13` [EPLERENONE], the IC50 at Estrogen receptor [8] was above 20 µM. At Estrogen receptor [9], this compound had a half-maximal effective concentration (EC50) above 20 µM.

Regarding `CC(=O)S[C@@H]1CC2=CC(=O)CC[C@]2(C)[C@H]2CC[C@@]3(C)[C@@H](CC[C@@]34CCC(=O)O4)[C@H]12` [SPIRONOLACTONE], the IC50 against Estrogen receptor [8] is above 20 µM; on Glucocorticoid receptor [11], 4.1 µM. The EC50 on Estrogen receptor [9] and on Glucocorticoid receptor [10] was above 20 µM each time.

With `COc1cc(CNC(=O)[C@@]2(Cc3ccccc3)OC(=O)N([C@H](C)c3ccc(Cl)cc3)C2=O)cc(OC)c1`, the IC50 in [7] was found to be 55 nM.

Consider `C[C@H](NC(=O)[C@@]1(Cc2ccccc2)OC(=O)N([C@H](C)c2ccccc2)C1=O)c1cccc(Cl)c1`, for which the IC50 in data set [7] amounted to 2600 nM.

Regarding `C[C@H](c1ccccc1)N1C(=O)O[C@](Cc2ccccc2)(C(=O)NCc2cccc3cnccc23)C1=O`, the IC50 in data set [7] came out at 3000 nM.

Turning to `COc1cc(CNC(=O)C2(Cc3ccccc3)CN(Cc3ccccc3)C(=O)O2)cc(OC)c1` (centres undefined), the IC50 in data set [7] is above 40000 nM.

Regarding `COc1cc(CNC(=O)[C@H]2OC(=O)N(Cc3ccccc3)C2=O)cc(OC)c1`, the concentration for half-maximal inhibition (IC50) in data set [7] is above 40000 nM.

Turning to `COc1cc(CNC(=O)[C@@]2(Cc3ccc(Cl)cc3)OC(=O)N([C@H](C)c3ccccc3)C2=O)cc(OC)c1`, the IC50 in [7] is above 40000 nM.

In the case of `COc1cc(CNC(=O)[C@@]2(Cc3ccc4ccccc4c3)OC(=O)N([C@H](C)c3ccccc3)C2=O)cc(OC)c1`, the IC50 in [7] is above 40000 nM.

As to `C[C@H](c1ccccc1)N1C(=O)O[C@](Cc2ccccc2)(C(=O)N[C@@H]2C[C@H]2c2ccccc2)C1=O`, in data set [7], the IC50 is 250 nM.

As to `C[C@H](c1ccccc1)N1C(=O)O[C@](Cc2ccccc2)(C(=O)NCCc2nnc[nH]2)C1=O`, in data set [7], the IC50 is above 40000 nM.

With `C[C@H](c1ccccc1)N1C(=O)O[C@](Cc2ccccc2)(C(=O)N2CCc3ccccc3C2)C1=O`, the IC50 in data set [7] amounted to 340 nM.

Consider `COc1cc(CNC(=O)[C@@]2(Cc3ccccc3)OC(=O)N([C@H](C)C3CCCCC3)C2=O)cc(OC)c1`, for which the IC50 in data set [7] was 14 nM.

Regarding `C[C@H](c1ccccc1)N1C(=O)O[C@](Cc2ccccc2)(C(=O)Nc2ccc(F)cc2)C1=O`, the IC50 in data set [7] is 100 nM.

Turning to `COc1cc(CNC(=O)[C@@]2(Cc3ccccc3Cl)OC(=O)N([C@H](C)c3ccccc3)C2=O)cc(OC)c1`, in [7], the IC50 was determined as 450 nM.

`C[C@H](c1ccccc1)N1C(=O)O[C@](Cc2ccccc2)(C(=O)N[C@H]2C[C@H](c3ccccc3)C2)C1=O`: the IC50 in [7] is 190 nM.

Regarding `C[C@H](c1ccc(F)cc1)N1C(=O)O[C@](Cc2ccccc2)(C(=O)Nc2ccccc2)C1=O`, the IC50 in data set [7] was determined as 270 nM.

As for `COc1cc(CNC(=O)[C@@]2(Cc3ccccc3)OC(=O)N(C3CCN(C(=O)C(F)(F)F)CC3)C2=O)cc(OC)c1`, the 50% inhibitory concentration (IC50) in [7] is 2900 nM.
